Assay results as given in paper PMC4063182 (Journal of the American Chemical Society, 2014).
Positions count from the first letter of the chain named. Where two headings read alike, the source gives them in different places.

Experiments:
ferric WT DHP B [1] = biological target: T1, ferric WT DHP B (Amphitrite ornata, UniProt Q9NAV7); test: H2O2-dependent oxidation of haloindoles monitored by HPLC; assay type: biochemical; conditions: for conversion (%): 5 min
T1 sequence (Q9NAV7 1-138): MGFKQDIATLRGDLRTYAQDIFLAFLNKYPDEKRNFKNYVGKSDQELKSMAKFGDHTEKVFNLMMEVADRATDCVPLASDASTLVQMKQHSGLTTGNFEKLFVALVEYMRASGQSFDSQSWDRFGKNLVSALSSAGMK
Summary of the method: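 Triplicate reactions at 25 °C in 5% MeOH/100 mM KPi, pH 7, unless pH varied. Ferric DHP B (10 μM final) was premixed with substrate (500 μM final), and reactions were started with H2O2 (500 μM). Additives: 10% v/v DMSO, 500 μM mannitol, SOD, or buffer containing 500 mM sodium formate. Reactions were quenched with excess catalase after 5 min and diluted 10-fold. C18 reverse-phase HPLC used photodiode-array detection, with conversion from standard calibration curves.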

DHP A Ferric = test: H2O2-dependent oxidation of haloindoles monitored by HPLC, isoenzyme A; assay type: biochemical, Amphitrite ornata; conditions: DHP A Ferric 10 μM; [haloindole] = [H2O2] = 500 μM; pH 7, 25 °C, 5 min
Summary of the method: (§1)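 Triplicate reactions at 25 °C, pH 7, in 5% MeOH/100 mM KPi. Enzyme (10 μM final; ferric isoenzyme A or oxyferrous DHP B) was premixed with haloindole (500 μM), and reactions were started with 500 μM H2O2. After 5 min, reactions were quenched with excess catalase and diluted 10-fold in buffer. Analysis was by C18 reverse-phase HPLC (water/TFA to MeCN gradient) with diode-array detection, quantified against standard calibration curves.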

ferric WT DHP B [2] = biological target: T1, ferric WT DHP B; conditions: cited from earlier work
ferric DHP B = biological target: T2, ferric DHP B (Amphitrite ornata, UniProt Q9NAV7); test: Reactivity studies of 5-Br-3-oxindole by UV-vis; assay type: biochemical
T2 sequence (Q9NAV7 1-138): T1 sequence (Q9NAV7 1-138)
Summary of the method: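 5-Br-3-acetoxyindole (250 μM) was incubated <1 min with or without 10 μM ferric wild-type DHP B in 5% MeOH/100 mM KPi, pH 7, in a quartz cuvette. Porcine liver esterase (45 U) started the reaction, and UV-vis spectra were taken over time, aerobically or anaerobically (argon-degassed solutions, glovebox, sealed cuvette). Indigo product was quantified at 659 nm using ε = 22 140 M–1 cm–1.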

DHP B Oxyferrous = biological target: T3, DHP B Oxyferrous (Amphitrite ornata, UniProt Q9NAV7); test: H2O2-dependent oxidation of haloindoles monitored by HPLC, oxyferrous enzyme; assay type: biochemical; conditions: DHP B Oxyferrous 10 μM; [haloindole] = [H2O2] = 500 μM; pH 7, 25 °C, 5 min
T3 sequence (Q9NAV7 1-138): T1 sequence (Q9NAV7 1-138)
Summary of the method: as §1

[3] = biological target: T4, horseradish peroxidase (HRP) (Armoracia rusticana, UniProt P00433); test: H2O2-dependent oxidation of 5-Br-indole monitored by HPLC, HRP; assay type: biochemical; conditions: HRP 10 μM; [haloindole] = [H2O2] = 500 μM; pH 7, 25 °C, 5 min; n.d. = none detected
T4 sequence (P00433 31-338 limits assumed): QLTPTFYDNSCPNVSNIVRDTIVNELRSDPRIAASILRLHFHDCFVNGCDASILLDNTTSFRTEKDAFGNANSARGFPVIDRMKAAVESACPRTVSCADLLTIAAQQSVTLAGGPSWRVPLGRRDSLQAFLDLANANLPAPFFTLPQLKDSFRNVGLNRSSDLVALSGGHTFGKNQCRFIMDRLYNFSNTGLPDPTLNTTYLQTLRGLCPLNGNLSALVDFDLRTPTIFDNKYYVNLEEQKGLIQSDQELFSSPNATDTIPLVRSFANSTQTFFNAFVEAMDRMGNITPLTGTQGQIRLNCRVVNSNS

[4] = biological target: horse heart myoglobin (hhMb) (Equus caballus, UniProt P68082); test: H2O2-dependent oxidation of 5-Br-indole monitored by HPLC, myoglobin; assay type: biochemical; conditions: hhMb 10 μM; [haloindole] = [H2O2] = 500 μM; pH 7, 25 °C, 5 min; n.d. = none detected
horse heart myoglobin (hhMb), sequence (P68082 whole entry): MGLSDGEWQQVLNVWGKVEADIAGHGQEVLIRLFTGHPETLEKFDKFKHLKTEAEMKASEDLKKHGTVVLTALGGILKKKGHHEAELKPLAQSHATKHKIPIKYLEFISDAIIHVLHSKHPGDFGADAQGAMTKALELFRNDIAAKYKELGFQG

ferric WT DHP B [5] = biological target: T1, ferric WT DHP B; test: 5-haloindole binding studies
WT DHP B Compound ES = biological target: T5, WT DHP B Compound ES (Amphitrite ornata, UniProt Q9NAV7); test: Double-mixing stopped-flow UV-vis, preformed Compound ES; assay type: biochemical
T5 sequence (Q9NAV7 1-138): T1 sequence (Q9NAV7 1-138)
Summary of the method: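 Double-mixing rapid-scan stopped-flow UV-vis at 20 °C in 5% MeOH/100 mM KPi, pH 7. Ferric wild-type DHP B (10 μM) was mixed with 10 equiv H2O2 and aged 350 ms to accumulate Compound ES. It was then mixed with 10, 25 or 50 equiv 5-Br-indole, and 800 scans were taken over 83 s. Spectra were fitted to component time courses.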

[6] = biological target: T6, DHP B(Y28F/Y38F) Compound I (Amphitrite ornata, UniProt Q9NAV7, Y29F/Y39F); test: Double-mixing stopped-flow UV-vis, preformed Compound I; assay type: biochemical
T6 sequence (Q9NAV7 1-138 Y29F/Y39F): T1 sequence (Q9NAV7 1-138) with Y29F, Y39F

oxyferrous DHP B = biological target: T7, oxyferrous DHP B (Amphitrite ornata, UniProt Q9NAV7); test: Stopped-flow UV-vis with oxyferrous DHP B / Compound II; assay type: biochemical; conditions: preincubated with 2.5 equiv 5-Br-indole, 5 equiv H2O2, pH 7
T7 sequence (Q9NAV7 1-138): T1 sequence (Q9NAV7 1-138)
Summary of the method: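 Single-mixing rapid-scan stopped-flow at 20 °C in 5% MeOH/100 mM KPi, pH 7.0. Oxyferrous DHP B (10 μM) was preincubated with 2.5 equiv 5-Br-indole, then rapidly mixed with 5 equiv H2O2. 800 spectra were collected over 83 s. Spectra were fitted to component species to obtain relative concentration time courses.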

[7] = DHP B Ferric, anaerobic, [haloindole] = [H2O2] = 500 μM, pH 7, 25 °C
[8] = 10 equiv 5-Br-indole, 10 equiv H2O2, pH 7
[9] = read-out: apparent dissociation constant (Kd), 10 μM ferric WT DHP B, 100 mM KPi pH 7, 10% MeOH

Structure (SMILES): Brc1cccc2[nH]ccc12 [4-Br-indole]
- conversion (%) (ferric WT DHP B [1]; [7]): 40.1 (±0.9) %
- conversion (%) (DHP A Ferric): 15.7 (±0.7) %

Structure (SMILES): Oc1ccc(Br)cc1 [4-bromophenol, reference compound]
- attenuation in reactivity of 5-Br-indole (ferric WT DHP B [1]; in the presence of 500 μM 4-bromophenol): 2 fold
- Kd (ferric WT DHP B [2]): ~1200 µM

Structure (SMILES): O=C1/C(=C2\Nc3ccc(Br)cc3C2=O)Nc2ccc(Br)cc21 [5,5′-Br2-indigo, (E)-5,5′-dibromo-[2,2′-biindolinylidene]-3,3′-dione]
- product distribution of 5-Br-indole reaction (HPLC) (ferric WT DHP B [1]; 5-Br-indole 500 μM, DHP B 10 μM, H2O2 500 μM, pH 7, 1a determined from mass balance): ~2%
- 5,5′-Br2-indigo formation aerobic versus anaerobic (ferric DHP B; DHP present): ~4 fold
- 5,5′-Br2-indigo formed in the presence of DHP versus the absence of enzyme (ferric DHP B; aerobic, after 5 min): 45 fold
- 5,5′-Br2-indigo concentration formed from 5-Br-3-oxindole (ferric DHP B; anaerobic, 10 μM DHP, after 10 min): ~8 µM

Structure (SMILES): Brc1ccc2[nH]ccc2c1 [5-Br-indole]
- conversion (%) (ferric WT DHP B [1]; DHP B Ferric + 500 μM 4-BP, pH 7, 25 °C): 23.2 (±5.1) %
- conversion (%) (ferric WT DHP B [1]; DHP B Ferric + 500 μM mannitol, pH 7, 25 °C): 46.2 (±1.6) %
- conversion (%) (ferric WT DHP B [1]; DHP B Ferric + 500 mM formate, pH 7, 25 °C): 45.8 (±1.1) %
- conversion (%) (ferric WT DHP B [1]; DHP B Ferric + 10% DMSO, pH 7, 25 °C): 45.0 (±4.4) %
- conversion (%) (ferric WT DHP B [1]; DHP B Ferric + SOD ∼2 U/μL, pH 7, 25 °C): 46.1 (±0.7) %
- conversion (%) (ferric WT DHP B [1]; [7]): 53.3 (±0.3) %
- conversion (%) (ferric WT DHP B [1]; DHP B Ferric, pH 5, 25 °C): 63.4 (±0.1) %
- conversion (%) (ferric WT DHP B [1]; DHP B Ferric, pH 6, 25 °C): 54.7 (±1.9) %
- conversion (%) (ferric WT DHP B [1]; DHP B Ferric, pH 8, 25 °C): 34.4 (±2.4) %
- conversion (%) (DHP B Oxyferrous): 44.9 (±4.8) %
- conversion (%) (DHP A Ferric): 20.3 (±1.7) %
- conversion (%) [3]: no reactivity
- conversion (%) [4]: no reactivity
- Kd (ferric WT DHP B [5]): 150 ± 10 µM
- kobs, formation of mixture of oxyferrous and ferric DHP B at longer observation times (WT DHP B Compound ES; [8]): (1.39 ± 0.08) × 10^–2 s^–1
- kobs, reduction of preformed Compound ES to ferric DHP B (WT DHP B Compound ES; [8]): (2.54 ± 0.05) × 10^5 M^–1 s^–1
- time for reduction of Compound ES (within mixing time) (WT DHP B Compound ES; ≥25 equiv 5-Br-indole): < 2.5 ms
- time to conversion to oxyferrous DHP B(Y28F/Y38F) ([6]; 10 equiv 5-Br-indole): 697 s
- time to conversion to oxyferrous DHP B(Y28F/Y38F) ([6]; 50 equiv 5-Br-indole): 120 s
- kobs, conversion of oxyferrous DHP B to Compound II (oxyferrous DHP B): (3.30 ± 0.01) × 10^–2 s^–1

Structure (SMILES): Clc1ccc2[nH]ccc2c1 [5-Cl-indole]
- Kd (ferric WT DHP B [5]; [9]): 317 ± 23 µM

Structure (SMILES): Fc1ccc2[nH]ccc2c1 [5-F-indole]
- changes in the optical difference spectra upon binding (ferric WT DHP B [5]; even at the highest concentrations tested (up to 100 equiv)): No significant changes

Structure (SMILES): Ic1ccc2[nH]ccc2c1 [5-I-indole]
- Kd (ferric WT DHP B [5]; [9]): 62 ± 10 µM

Structure (SMILES): c1ccc2[nH]ccc2c1 [indole]
- reactivity lower than 5-Br-indole (ferric WT DHP B [1]; ferric WT DHP B, pH 7): 2 fold
